# Experimental data: ChEMBL document CHEMBL3856258, “Phosphonate-based irreversible inhibitors of human γ-glutamyl transpeptidase (GGT). GGsTop is a non-toxic and highly selective inhibitor with critical electrostatic interaction with an active-site residue Lys562 for enhanced inhibitory activity” (Bioorg Med Chem, 2016)
# Experiments:
# [1] = Cytotoxicity against CHL cells assessed as chromatid gap at 825 ug/ml after 24 hrs by Giemsa-staining-based microscopic analysis; format: toxicity, cell-based, Cricetulus griseus; conditions: chinese hamster
# [2] = Cytotoxicity against CHL cells assessed as growth rate at 5.41 ug/ml after 24 hrs in absence of S9 fraction by MTT assay relative to control; format: toxicity, cell-based, Cricetulus griseus; conditions: chinese hamster, read-out: Activity
# [3] = tested on: Salmonella typhimurium; experiment: Genotoxicity in Salmonella typhimurium TA98 assessed as number of revertant colonies per plate at 5000 ug/plate after 20 mins in absence of S9 fraction by Ames test (reference value: 21); format: toxicity, organism-based; conditions: salmonella enterica subsp. enterica serovar typhimurium
# [4] = tested on: Escherichia coli; experiment: Genotoxicity in Escherichia coli WP2uvrA assessed as number of revertant colonies per plate at 5000 ug/plate after 20 mins in absence of S9 fraction by Ames test (reference value: 24); format: toxicity; conditions: s9, 20 min
# [5] = Cytotoxicity against CHL cells assessed as number of cells with numerical aberrations at 1650 ug/ml preincubated for 6 hrs followed by 18 hrs incubation in fresh medium in absence of S9 fraction by Giemsa-staining-based microscopic analysis relative to control; format: toxicity, cell-based, Cricetulus griseus; conditions: chinese hamster
# [6] = Cytotoxicity against CHL cells assessed as structural aberrations at 825 ug/ml preincubated for 6 hrs followed by 18 hrs incubation in fresh medium in presence of S9 fraction by Giemsa-staining-based microscopic analysis; format: toxicity, cell-based, Cricetulus griseus; conditions: chinese hamster
# [7] = Cytotoxicity against CHL cells assessed as growth rate at 5.41 ug/ml preincubated for 6 hrs followed by 18 hrs incubation in fresh medium in absence of S9 fraction by MTT assay relative to control; format: toxicity, cell-based, Cricetulus griseus; conditions: chinese hamster, read-out: Activity
# [8] = tested on: Escherichia coli; experiment: Genotoxicity in Escherichia coli WP2uvrA assessed as number of revertant colonies per plate at 1667 ug/plate after 20 mins in presence of S9 fraction by Ames test (reference value: 26); format: toxicity; conditions: s9, 20 min
# [9] = tested on: Escherichia coli; experiment: Genotoxicity in Escherichia coli WP2uvrA assessed as number of revertant colonies per plate at 5000 ug/plate after 20 mins in presence of S9 fraction by Ames test (reference value: 26); format: toxicity; conditions: s9, 20 min
# [10] = Cytotoxicity against CHL cells assessed as growth rate at 528 ug/ml preincubated for 6 hrs followed by 18 hrs incubation in fresh medium in presence of S9 fraction by MTT assay relative to control; format: toxicity, cell-based, Cricetulus griseus; conditions: chinese hamster, read-out: Activity
# [11] = Cytotoxicity against CHL cells assessed as number of cells with numerical aberrations at 825 ug/ml preincubated for 6 hrs followed by 18 hrs incubation in fresh medium in presence of S9 fraction by Giemsa-staining-based microscopic analysis relative to control; format: toxicity, cell-based, Cricetulus griseus; conditions: chinese hamster
# [12] = Cytotoxicity against CHL cells assessed as structural aberrations at 1650 ug/ml preincubated for 6 hrs followed by 18 hrs incubation in fresh medium in absence of S9 fraction by Giemsa-staining-based microscopic analysis; format: toxicity, cell-based, Cricetulus griseus; conditions: chinese hamster
# [13] = Cytotoxicity against CHL cells assessed as growth rate at 84.5 ug/ml preincubated for 6 hrs followed by 18 hrs incubation in fresh medium in presence of S9 fraction by MTT assay relative to control; format: toxicity, cell-based, Cricetulus griseus; conditions: chinese hamster, read-out: Activity
# [14] = Cytotoxicity against CHL cells assessed as growth rate at 528 ug/ml after 24 hrs in absence of S9 fraction by MTT assay relative to control; format: toxicity, cell-based, Cricetulus griseus; conditions: chinese hamster, read-out: Activity
# [15] = Cytotoxicity against CHL cells assessed as growth rate at 1320 ug/ml preincubated for 6 hrs followed by 18 hrs incubation in fresh medium in absence of S9 fraction by MTT assay relative to control; format: toxicity, cell-based, Cricetulus griseus; conditions: chinese hamster, read-out: Activity
# [16] = Cytotoxicity against CHL cells assessed as growth rate at 211 ug/ml after 24 hrs in absence of S9 fraction by MTT assay relative to control; format: toxicity, cell-based, Cricetulus griseus; conditions: chinese hamster, read-out: Activity
# [17] = tested on: Escherichia coli; experiment: Genotoxicity in Escherichia coli WP2uvrA assessed as number of revertant colonies per plate at 20.6 ug/plate after 20 mins in presence of S9 fraction by Ames test (reference value: 26); format: toxicity; conditions: s9, 20 min
# [18] = tested on: Escherichia coli; experiment: Genotoxicity in Escherichia coli WP2uvrA assessed as number of revertant colonies per plate at 185 ug/plate after 20 mins in presence of S9 fraction by Ames test (reference value: 26); format: toxicity; conditions: s9, 20 min
# [19] = tested on: Salmonella typhimurium; experiment: Genotoxicity in Salmonella typhimurium TA1535 assessed as number of revertant colonies per plate at 61.7 ug/plate after 20 mins in absence of S9 fraction by Ames test (reference value: 15); format: toxicity, organism-based; conditions: salmonella enterica subsp. enterica serovar typhimurium
# [20] = tested on: Salmonella typhimurium; experiment: Genotoxicity in Salmonella typhimurium TA100 assessed as number of revertant colonies per plate at 556 ug/plate after 20 mins in absence of S9 fraction by Ames test (reference value: 123); format: toxicity, organism-based; conditions: salmonella enterica subsp. enterica serovar typhimurium
# [21] = tested on: Salmonella typhimurium; experiment: Genotoxicity in Salmonella typhimurium TA98 assessed as number of revertant colonies per plate at 185 ug/plate after 20 mins in presence of S9 fraction by Ames test (reference value: 26); format: toxicity, organism-based; conditions: salmonella enterica subsp. enterica serovar typhimurium
# [22] = Cytotoxicity against CHL cells assessed as structural aberrations at 3300 ug/ml after 24 hrs by Giemsa-staining-based microscopic analysis; format: toxicity, cell-based, Cricetulus griseus; conditions: chinese hamster
# [23] = tested on: Glutathione hydrolase 1 proenzyme (Homo sapiens), P19440 [K562S]; experiment: Inhibition of human GGT K562S mutant expressed in baculovirus infected High Five cells assessed as residual activity up to 1 mM using gamma-Glu-PNA as substrate after 5 mins by spectrophotometric method relative to control; conditions: BTI-TN-5B1-4
# How it was run: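 Soluble N-terminal-truncated (Δ1–27) GGT was secreted by baculovirus-infected High Five cells (4 d, 27 °C) and purified from the medium on Con A and Q Sepharose. Activity was measured in 100 mM Tris-HCl pH 8.0 with 1 mM γ-Glu-PNA and 20 mM Gly-Gly at 37 °C, reading p-nitroaniline release continuously at 410 nm.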
# [24] = Cytotoxicity against human CCD-1059SK cells assessed as reduction in cell viability up to 1 mM after 24 hrs by neutral red method; format: toxicity, cell-based
# How it was run: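 CCD-1059SK skin fibroblasts, passages 10–20, grown in DMEM with 10% FBS at 37 °C under 5% CO2. Pre-incubated 24 h after plating, then exposed 24 h to 0, 10, 100 or 1000 µM, diluted into medium from distilled water. Viability read by Neutral Red assay.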
# [25] = tested on: Salmonella typhimurium; experiment: Genotoxicity in Salmonella typhimurium TA98 assessed as number of revertant colonies per plate at 1667 ug/plate after 20 mins in presence of S9 fraction by Ames test (reference value: 26); format: toxicity, organism-based; conditions: salmonella enterica subsp. enterica serovar typhimurium
# [26] = Cytotoxicity against CHL cells assessed as growth rate at 2.16 ug/ml preincubated for 6 hrs followed by 18 hrs incubation in fresh medium in absence of S9 fraction by MTT assay relative to control; format: toxicity, cell-based, Cricetulus griseus; conditions: chinese hamster, read-out: Activity
# [27] = Cytotoxicity against CHL cells assessed as growth rate at 13.5 ug/ml preincubated for 6 hrs followed by 18 hrs incubation in fresh medium in presence of S9 fraction by MTT assay relative to control; format: toxicity, cell-based, Cricetulus griseus; conditions: chinese hamster, read-out: Activity
# [28] = Cytotoxicity against CHL cells assessed as chromatid gap at 1650 ug/ml after 24 hrs by Giemsa-staining-based microscopic analysis; format: toxicity, cell-based, Cricetulus griseus; conditions: chinese hamster
# [29] = Cytotoxicity against CHL cells assessed as growth rate at 3300 ug/ml after 24 hrs in absence of S9 fraction by MTT assay relative to control; format: toxicity, cell-based, Cricetulus griseus; conditions: chinese hamster, read-out: Activity
# [30] = tested on: Salmonella typhimurium; experiment: Genotoxicity in Salmonella typhimurium TA1535 assessed as number of revertant colonies per plate at 20.6 ug/plate after 20 mins in presence of S9 fraction by Ames test (reference value: 13); format: toxicity, organism-based; conditions: salmonella enterica subsp. enterica serovar typhimurium
# Chain of Glutathione hydrolase 1 proenzyme (Homo sapiens), P19440 [K562S] (P19440 whole entry K562S, the tested form may be a part): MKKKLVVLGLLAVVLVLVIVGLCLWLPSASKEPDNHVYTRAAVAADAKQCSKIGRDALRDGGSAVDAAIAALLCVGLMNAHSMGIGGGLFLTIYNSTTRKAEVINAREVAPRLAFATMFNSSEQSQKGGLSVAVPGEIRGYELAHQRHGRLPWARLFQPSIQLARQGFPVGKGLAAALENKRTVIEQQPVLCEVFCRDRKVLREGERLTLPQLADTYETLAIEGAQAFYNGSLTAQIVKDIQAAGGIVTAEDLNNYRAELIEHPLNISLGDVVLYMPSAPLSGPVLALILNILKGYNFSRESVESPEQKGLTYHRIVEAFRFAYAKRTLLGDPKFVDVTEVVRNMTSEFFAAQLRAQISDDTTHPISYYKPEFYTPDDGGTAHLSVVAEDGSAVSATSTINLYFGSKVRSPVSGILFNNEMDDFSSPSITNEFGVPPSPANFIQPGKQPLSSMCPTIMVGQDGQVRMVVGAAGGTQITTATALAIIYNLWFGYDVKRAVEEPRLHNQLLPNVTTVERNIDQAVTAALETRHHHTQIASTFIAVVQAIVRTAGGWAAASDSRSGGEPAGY
structure (smiles),measurement,setting,value
COP(=O)(CCC(N)C(=O)O)Oc1cccc(CC(=O)O)c1 (stereo not given),Activity,[1],0%
same,"viability at 24 h, 5.41 ug/ml",[2],105%
same,Activity,[3],24
same,Activity,[4],29
same,Activity,[5],0%
same,Activity,[6],1%
same,"viability at 18 h, 5.41 ug/ml",[7],103%
same,Activity,[8],23
same,Activity,[9],34
same,"viability at 18 h, 528 ug/ml",[10],95.2%
same,Activity,[11],1%
same,Activity,[12],0%
same,"viability at 18 h, 84.5 ug/ml",[13],100%
same,"viability at 24 h, 528 ug/ml",[14],96%
same,"viability at 18 h, 1320 ug/ml",[15],95.7%
same,"viability at 24 h, 211 ug/ml",[16],98.2%
same,Activity,[17],30
same,Activity,[18],28
same,Activity,[19],8
same,Activity,[20],118
same,Activity,[21],34
same,Activity,[22],1%
same,Activity,[23],> 80%
same,Activity,[24],Non-Toxic
same,Activity,[25],29
same,"viability at 18 h, 2.16 ug/ml",[26],103%
same,"viability at 18 h, 13.5 ug/ml",[27],103%
same,Activity,[28],1%
same,"viability at 24 h, 3300 ug/ml",[29],79.5%
same,Activity,[30],11
